Screening data from PubChem BioAssay.
Gli-Sufu antag = antagonists of Gli-Sufu signaling | 0.74% of 340,000 active | inhibition, % at 5 µM | Sufu-KO-LIGHT fibroblasts, Gli luciferase reporter luminescence | AID 588413;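 active = inhibition above about 55%, limit read from the data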;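 also: 0% = DMSO-treated cells and 100% = wells with medium but no cells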
UPR XBP1 act = activators of adaptive arm of unfolded protein response (XBP1). AID 463104. activation, % at 20 µM. CHO-XBP1 luciferase reporter, IRE1-XBP1 UPR activation, luminescence; percent of tunicamycin response, DMSO as zero. 0.33% of 330,000 active;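 active = versus positive control, 20 µM dose yields 30% or more activation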;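 also: 100% = tunicamycin at 10 µg/mL and 0% = DMSO only wells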
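assay system = CHO-XBP1 luciferase reporter cells | amount = 1000 cells/well | buffer or medium = F12 plus 10% FBS | compound dosing = single point, 20 µM final compound, 1% DMSO | incubation = 16-18 h cell attachment at 37 °C, then 6 h compound exposure | detection = Steady-Glo luminescence read | controls = tunicamycin 10 µg/mL and vehicle-only wells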
Jurkat NFkB inh = inhibitors of the PMA/ionomycin-induced NF-kB reporter in Jurkat cells; PMA/ionomycin-induced NF-kB luciferase reporter, luminescence; inhibition, % at 4 µM; 0.53% of 330,000 active; in the data active = inhibition above about 50%
697 NFkB inh = inhibitors of the PMA/ionomycin-induced NF-kB reporter in 697 B cells; 697 B-cell NF-kB luciferase reporter, 16 h; inhibition, % at 4 µM; 0.33% of 330,000 active; AID 435022; in the data active = inhibition above about 35%
CHOP UPR activ = activators of apoptotic arm of unfolded protein response (CHOP); CHO-CHOP luciferase reporter, UPR activation, luminescence; percent of tunicamycin response over DMSO baseline; activation, % at 10 µM; 0.34% of 330,000 active; AID 449763;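 active = at 10 µM dose, activation of 40% or more, normalized to positive control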;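 also: 100% = tunicamycin at 10 µg/mL and 0% = DMSO alone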
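assay system = CHO CHOP reporter cells | amount = 500 CHO-CHOP cells per well | buffer or medium = F12 with 10% FBS | incubation = 16-18 h cell attachment, then 6 h compound exposure, 37 °C | detection = luminescence read with Steady-Glo | read-out = percent activation relative to tunicamycin control | controls = tunicamycin high control, DMSO low control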
CHOP inh = CHOP inhibition in unfolded protein response | CHO-K1 CHOP-promoter luciferase, tunicamycin-induced, 15-18 h | inhibition, % at 10 µM | 3.8% of 220,000 active | AID 2732;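 active = compounds that reduced the stress-induced luciferase reporter signal by more than about 70% of percent inhibition, limit read from the data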;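 also: 0% = tunicamycin plus vehicle and 100% = wells without tunicamycin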
CHOP confirm = confirmation of CHOP induction inhibitors | shares compounds with CHOP inh | CHO-CHOP promoter luciferase reporter, tunicamycin-induced, luminescence | inhibition, % at 10 µM | 45% of 2,100 active | AID 504437;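 active = mean of three repeat readings of reporter signal inhibition above a set limit, cut at about 70% in these data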;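 also: 0% = tunicamycin plus vehicle and 100% = wells lacking tunicamycin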
The depositor's hits bear a star; x = not tested or not shown. Shown are actives, neighbours in structure and some others; about 3.9% of the full set was active somewhere.

SMILES	Gli-Sufu antag	UPR XBP1 act	Jurkat NFkB inh	697 NFkB inh	CHOP UPR activ	CHOP inh	CHOP confirm
Cc1ccc(-n2ncc3c2CC(C)(C)CC3NC(=O)CCc2c(C)noc2C)cc1 (configuration not stated)	11	1	-11	27	3	x	x
CC1CN(C(=O)c2cc(S(=O)(=O)N3CCCCC3)ccc2Cl)CC(C)O1 (configuration not stated)	-4	-2	13	16	1	x	x
CCCCNC(=O)c1cc2c(=O)n(CC)c3ccccc3c2s1	29	9	7	24	2	x	x
COc1ccc(C2(c3ccc(OC)cc3)NC(=O)N(CC(=O)N(C)C)C2=O)cc1	26	-4	-15	8	-2	x	x
CC(C)(C)c1ccc(NC(=O)C(=O)C2C(=O)Nc3ccccc32)cc1 (configuration not stated)	-14	4	-1	5	3	101*	48
CC(=O)C1=C(S(=O)(=O)c2ccc(C)cc2)CS(=O)(=O)C1	-1	-2	4	-3	1	98*	71*
O=C(COC(=O)/C=C/c1cccc(Br)c1)NCCC1=CCCCC1	-2	-1	1	-2	5	96*	-1
Cc1nn(C2CCS(=O)(=O)C2)c(C)c1CN(C)C(=O)c1cccc(Cl)c1 (configuration not stated)	0	-1	-6	0	2	x	x
CCc1c(C)sc(NC(=O)CSc2nc3c(c(C(F)(F)F)n2)CCc2ccccc2-3)c1C#N	8	5	9	3	1	97*	72*
O=C(CCl)Nc1ccc(N=Nc2ccccc2)cc1	-31	x	x	x	x	103*	9
O=C(CCl)Nc1cn(-c2ccccc2)nc1-c1ccccc1	-4	-5	6	-17	6	107*	106*
CCOC(=O)c1c(CC(C)C)csc1NC=O	18	4	9	5	-1	99*	26
CCOC(=O)Cc1csc(NC(=S)NC(=O)c2ccccc2)n1	-1	1	-4	-12	0	14	x
O=C1C(Nc2ccc(O)cc2)=C/C(=N/S(=O)(=O)c2cccs2)c2ccccc21	94*	x	x	x	x	108*	110*
Cc1ccc(NC(=O)c2cc(NC(=O)c3ccco3)ccc2N2CCCCC2)cc1	22	3	-1	12	-1	100*	88*
CCc1ccc(OCC(=O)N/N=C(\C)c2ccccc2OC(F)F)cc1	4	0	-7	-32	6	54	x
CCOC(=O)c1csc(NC(=O)Nc2cccc(Cl)c2)n1	-3	3	-20	-12	3	98*	38
O=[N+]([O-])c1ccc(O)c(/C=N/Nc2ccccc2Cl)c1	-51	2	-21	-63	2	96*	125*
Cc1ccc(Cn2ccc(NC(=O)c3cc(-c4ccc(Cl)cc4)on3)n2)cc1	-4	-1	4	9	0	14	x
Clc1ccc2[nH]c(-c3ccccc3)cc2c1	-68	1	-102	-170	4	104*	70*
COc1ccc2cc3cc(C(=O)NCCN4CCN(c5ccccc5F)CC4)oc3nc2c1	15	5	20	-16	1	54	x
COCc1cc(=O)c2ccccc2o1	-2	-2	4	15	0	x	x
CCOC(=O)C(C(=O)Nc1cccc(C)n1)C1CCCCC1 (configuration not stated)	3	-3	-6	-6	-1	19	x
C=CCOC(=O)C1=C(C)NC(SCC(N)=O)=C(C#N)C1c1cccs1 (configuration not stated)	14	-5	-10	2	-1	-2	x
COc1ccc(Cc2nnc(Cl)c3ccccc23)cc1OC	13	-3	-29	-9	-2	x	x
SMILES	Gli-Sufu antag	UPR XBP1 act	Jurkat NFkB inh	697 NFkB inh	CHOP UPR activ	CHOP inh	CHOP confirm
c1ccc(-c2noc(-c3cccc4ccccc34)n2)cc1	-6	4	-131	-179	4	69	x
Cc1nnc(SC(C)C(=O)Nc2ccc(S(=O)(=O)N3CCCCC3)cc2)s1 (configuration not stated)	1	-3	-5	-10	1	100*	12
CC1CCN(c2ccc3c(c2)S(=O)(=O)c2cccc(C(=O)NC4CC4)c2C3=O)CC1	-20	-4	-8	-37	1	x	x
COc1cc(OC)nc(-n2ncc(Br)c(Br)c2=O)n1	36	x	x	x	x	111*	118*
CS(=O)(=O)c1ccc(S(=O)CC(=O)OCc2ccccc2)c([N+](=O)[O-])c1 (configuration not stated)	12	x	x	x	x	107*	128*
Cc1ccnc(NC(=O)c2ccc3c(c2)C(=O)N(CCC(C)C)C3=O)c1	-6	-1	3	16	1	x	x
C=CCn1c(CCNC(=O)c2ccc(Cl)c(Cl)c2)nnc1SCCOc1ccc(OC)cc1	12	-2	4	11	5	97*	81*
CC(=O)c1cccc(NC(=O)CN2C(=O)NC(C)(C)C2=O)c1	-6	-3	6	3	-1	x	x
COC(=O)Oc1ccc(/C=N/NC(=O)CSCc2ccccc2Br)cc1OC	-3	6	20	-50	1	96*	75*
O=C(NCCN1CCOCC1)C1CC(=O)N(c2cccc(C(F)(F)F)c2)C1 (configuration not stated)	0	1	9	-9	0	x	x
COc1ccc(N2CCN(C(=O)NCc3ccc(OC)c(OC)c3)CC2)cc1	16	0	2	4	0	x	x
CCOc1ccc(-c2c(=O)n(OCc3ccccn3)c3ccccc3[n+]2[O-])cc1	2	3	-15	-6	2	-33	x
OC(CNCc1ccco1)Cn1c2ccc(Br)cc2c2cc(Br)ccc21 (configuration not stated)	-1	24	-8	-35	18	108*	46
CCCCS(=O)CC(COc1ccc(Cl)cc1)OC(=O)c1ccccc1 (configuration not stated)	4	-3	-8	18	-1	104*	22
O=C(CNC(=O)c1ccc(Cl)cc1)N/N=C/C=C/c1ccccc1	24	1	-15	2	-1	99*	20
C[C@@]12C(=O)N(CC3CCCO3)CC(=O)N1[C@H]1c3ccccc3OC[C@@H]1[C@@H]2c1ccccc1 (some centres not stated)	1	-3	-3	-5	0	x	x
O=S(=O)(Nc1cc(Sc2cccc3cccnc23)c(O)c2ccccc12)c1ccc(F)cc1	96*	x	x	x	x	107*	108*
Cc1coc2cc3oc(=O)ccc3cc12	-41	-3	-12	-3	2	x	x
O=C(Nc1ccc(Oc2cccc(C(F)(F)F)c2)nc1)c1ccco1	-2	-3	0	-31	2	11	x
CCc1c(C)nc(N2CCN(c3ccccc3)CC2)[nH]c1=O	-5	0	-5	8	1	x	x
